Results on one molecule are retold here after PMC2906681 (Biochemical pharmacology, 2010).

Where only a bound is given, the exact number is not on record here.

Data set [1] relates to STAT1 tyrosine phosphorylation. Briefly: IFN-γ-stimulated STAT1 tyrosine phosphorylation in HT-29 cells. Conditions: 20 µM, 2 h pre-treatment, IFN-γ 20 U/ml. Format: cell-based.
Data set [2] relates to cells. In words: Confocal laser scanning microscopy of compound uptake. Format: in vitro ADME. Conditions: 25 µM, 3 h. The method in brief: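 TF-1/Shp2E76K cells grown in glass-bottom dishes were exposed to test compound at 25 µM for 3 h, then Hoechst 33342 (5 µg/ml) was added. Internal confocal sections were imaged with a 63X/1.40NA oil objective (2,520×), using 458 nm argon and 405 nm diode excitation with tunable emission filters. Compound fluorescence was viewed green.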

Data set [3] relates to Erk1/2 activation. Briefly: EGF-stimulated Erk1/2 activation in MDA-MB-468 cells. Format: cell-based. Conditions: 0–20 µM tested, EGF 2 ng/ml 5 min. The method in brief:
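Serum-starved MDA-MB-468 cells were pretreated with test compound (0–20 µM), then stimulated with EGF (2 ng/ml, 5 min). Cleared lysates were immunoblotted for dual-phosphorylated Erk1/2 and total Erk1/2.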

The subject of data set [4] is p21. Briefly: p21 expression in HT-29 cells. Conditions: 12.5 µM with IFN-γ, 24 h, versus IFN-γ alone. It counts as cell-based. The method in brief: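 HT-29 cells were treated 24 h with IFN-γ at indicated amounts, with or without test compound at 12.5 µM. Cell lysates were immunoblotted for p21, with β-actin as loading reference.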
Data set [5] relates to ISRE-luciferase reporter. In words: ISRE luciferase reporter assay in HT-29 cells. Format: cell-based. The method in brief:
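HT-29 cells (5 × 10^5 per well) were co-transfected by lipofection with 1.6 µg pISRE-Luc and 0.4 µg β-gal plasmids. They were then stimulated with 50 U/ml IFN-γ for 6 h or left unstimulated. Luciferase was normalized to β-galactosidase activity; two duplicate experiments (n = 4).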
Background: In a reporter assay the amount or activity of a reporter protein is the signal.

Data set [6] concerns pErk1/2 and Bcl-XL. In words: pErk1/2 and Bcl-XL immunoblotting in TF-1/Shp2^E76K cells. Format: cell-based. The following applies: concentration-dependent. A general note: In western blotting, separated proteins are transferred to a membrane and probed.
Data set [7] deals with TF-1/Shp2^E76K cells. In words: Cell growth assay. Format: cell-based. The following applies: 96 h, read-out: concentration giving a 50% decrease in viable cells. In a few lines: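 TF-1/Shp2E76K cells were plated at 1,000 cells/well in triplicate in RPMI1640/10% FBS without GM-CSF, with test compound. The compound volume was ≤0.1% of the total. Cells were incubated 4 days at 37 °C/5% CO2, then relative viable cell number was read with CellTiterGlo. Data came from two triplicate experiments.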

Data set [8] has as its system paxillin dephosphorylation. In words: EGF-induced paxillin tyrosine dephosphorylation in MDA-MB-468 cells. It counts as cell-based. Conditions: 20 µM, 2 h; EGF 50 ng/ml 10 min. In a few lines: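 Serum-starved MDA-MB-468 cells received test compound (20 µM, 2 h) and/or EGF (50 ng/ml, 10 min). Cells were lysed on ice in Tris buffer (pH 7.5) containing Na3VO4, NaF, pyrophosphate and protease inhibitors. Paxillin was immunoprecipitated, resolved by SDS-PAGE and immunoblotted with anti-phosphotyrosine and anti-paxillin antibodies.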

The target in data set [9] is T1, GST-Shp2 PTP domain protein (Homo sapiens, UniProt Q06124).
T1 sequence (Q06124 247-517 limits assumed): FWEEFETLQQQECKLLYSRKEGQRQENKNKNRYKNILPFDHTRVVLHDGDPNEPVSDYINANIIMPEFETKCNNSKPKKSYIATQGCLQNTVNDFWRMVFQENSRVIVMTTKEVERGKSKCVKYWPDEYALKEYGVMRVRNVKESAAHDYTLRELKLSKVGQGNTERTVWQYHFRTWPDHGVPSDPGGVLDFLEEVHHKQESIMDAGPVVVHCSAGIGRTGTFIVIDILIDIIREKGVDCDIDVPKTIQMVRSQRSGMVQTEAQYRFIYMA
In words: In vitro Shp2 PTP activity inhibition assay. Format: biochemical.

Data set [10] has as its target T2, Shp2^E76K (Homo sapiens, UniProt Q06124, E76K).
T2 sequence (Q06124 1-593 E76K): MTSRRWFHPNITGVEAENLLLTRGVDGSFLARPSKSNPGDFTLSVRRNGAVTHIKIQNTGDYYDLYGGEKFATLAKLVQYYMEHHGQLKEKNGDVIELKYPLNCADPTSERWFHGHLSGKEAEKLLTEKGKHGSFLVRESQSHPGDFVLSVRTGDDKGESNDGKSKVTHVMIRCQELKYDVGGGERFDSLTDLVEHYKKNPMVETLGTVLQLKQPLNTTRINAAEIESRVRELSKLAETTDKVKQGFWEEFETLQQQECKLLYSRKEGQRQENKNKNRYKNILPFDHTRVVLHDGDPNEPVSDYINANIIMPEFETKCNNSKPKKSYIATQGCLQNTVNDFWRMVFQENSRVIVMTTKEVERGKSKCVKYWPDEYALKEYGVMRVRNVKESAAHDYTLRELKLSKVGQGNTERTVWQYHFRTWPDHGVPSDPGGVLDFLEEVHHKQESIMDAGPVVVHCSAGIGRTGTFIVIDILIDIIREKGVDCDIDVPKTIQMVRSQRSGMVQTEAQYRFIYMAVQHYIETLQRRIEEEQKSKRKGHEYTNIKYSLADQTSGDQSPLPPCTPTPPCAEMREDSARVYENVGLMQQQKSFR
Briefly: Shp2^E76K PTP activity in immune complexes from TF-1/Shp2^E76K cells. Format: cell-based. The following applies: GM-CSF-free medium. In a few lines:
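TF-1/Shp2E76K cells were treated in GM-CSF-free RPMI1640/10% FBS with test compound at various concentrations. Flag-Shp2E76K was immunoprecipitated with anti-Flag M2/protein G (0.2 mg lysate, 2 h, 4 °C) and washed. Complexes were incubated with 50 µM DiFMUP for 20 min at room temperature, and fluorescence was measured. Part of each immunoprecipitate was blotted for Shp2. Two experiments.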

Data set [11] deals with MDA-MB-468 cells. In words: Transwell cell migration assay. Format: cell-based. Conditions: EGF 10 ng/ml, 16 h.
For data set [12], the system named is TF-1/Shp2^E76K cells. Briefly: EB/AO staining apoptosis assay. It counts as cell-based. The following applies: 3 days, base level 4.2%.

With `COC(=O)c1cccc(N/N=C2\C(=O)Nc3ccc(S(=O)(=O)NCc4ccc(F)cc4)cc32)c1` [SPI-112Me, (Z)-3-(2-(5-(N-(4-fluorobenzyl)sulfamoyl)-2-oxoindolin-3-ylidene)hydrazinyl)benzoic acid methyl ester], the “effect on IFN-γ-stimulated STAT1 tyrosine phosphorylation” value in data set [1] was “increased amount of tyrosine-phosphorylated STAT1”. Besides, in data set [2], the “green fluorescence in confocal images of internal sections of cells” value is listed as “readily detectable”. Further, the “concentration at which inhibition of EGF-stimulated pErk1/2 signal was observed” value in [3] turned out to be 10 µM. The p21 expression entry in [4] is listed as “higher levels of p21”. The “activation of ISRE luciferase activity” value is 54% in data set [5] (10 µM SPI-112Me plus IFN-γ 50 U/ml) and 98% in [5] (25 µM SPI-112Me plus IFN-γ 50 U/ml). Also, the “amounts of pErk1/2 and Bcl-XL” value in data set [6] is “reduced”. The IC50 was 10 µM in data set [7] and over 100 µM in [9]. Further, in data set [8], the “effect on EGF-induced paxillin tyrosine dephosphorylation” value is “prevented”. Besides, the “Shp2^E76K PTP activity in treated cells” value in [10] was “lower Shp2^E76K PTP activity”. In addition, the “reduction of EGF-stimulated cell migration” value in [11] (12.5 µM) came out at 62%. Further, in data set [11] (25 µM), the “effect on EGF-stimulated cell migration” value is reported as “completed blocked”. In addition, the apoptotic cells is 9.3% in data set [12] (12.5 µM) and 18.8% in data set [12] (25 µM).
